# Experimental data from ChEMBL document CHEMBL4017491, “Phthalazino[1,2-b]quinazolinones as p53 Activators: Cell Cycle Arrest, Apoptotic Response and Bak-Bcl-xl Complex Reorganization in Bladder Cancer Cells” (J Med Chem, 2017).
# Key:
# HepG2 = experiment: Antitumor activity against human HepG2 cells xenografted in BALB/C nude mouse assessed as tumor growth inhibition at 6 mg/kg, ip administered every 2 days for 16 days relative to control; assay type: functional; details: read-out: TGI
# Outline: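 Male BALB/C nude mice, 6 weeks old, given subcutaneous flank injection of 5 × 10^6 HepG2 cells; tumors of 80−200 mm3 randomized, n = 6/group. Dosing ip every other day, vehicle 5% DMSO in saline (v/v). Tumor length and width measured three times a week, volume V = lw2/2; growth inhibition expressed versus vehicle group. Body weight also recorded.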
# T-24 = experiment: Effect on cell cycle distribution in human T24 cells assessed as early apoptotic cells at 1 uM after 1 hr by Annexin V-FITC/propidium iodide staining based FACS analysis relative to control; assay type: functional
compound,measurement,setting,value
CN(C)CCNc1nn2c(=O)c3cc(Br)ccc3nc2c2ccccc12,inhibition in vivo at 6 mg/kg,HepG2,43.6%
same,Activity,T-24,0%
